Source: ChEMBL document CHEMBL1132613 (J Med Chem, 1999)
pKi: −log10 of the molar value.

Assays:
Rattus norvegicus [1] = assay: Percentage of animals emitting >80% of lever presses in DOI trained rats at a compound dose of 12.6 uM/Kg; type: functional
In short: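 Male Sprague–Dawley rats (200–220 g) in a two-lever, FR50 food-reinforced task. Rats were trained to discriminate saline from LSD tartrate (0.08 mg/kg), DOI HCl (0.4 mg/kg) or LY293284 (0.025 mg/kg) in 15-min sessions. %SDL is the share of rats making over 80% of presses on the drug lever. %D is the share failing to make 50 presses within 15 min. ED50 by Litchfield–Wilcoxon log-probit.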

[2] = biological target: T1, 5-hydroxytryptamine receptor 1A (Rattus norvegicus, UniProt P19327); assay: Compound was tested for the displacement of [3H]-8-OH- DPAT from rat brain 5-hydroxytryptamine 1A receptor
T1 sequence (P19327 whole entry): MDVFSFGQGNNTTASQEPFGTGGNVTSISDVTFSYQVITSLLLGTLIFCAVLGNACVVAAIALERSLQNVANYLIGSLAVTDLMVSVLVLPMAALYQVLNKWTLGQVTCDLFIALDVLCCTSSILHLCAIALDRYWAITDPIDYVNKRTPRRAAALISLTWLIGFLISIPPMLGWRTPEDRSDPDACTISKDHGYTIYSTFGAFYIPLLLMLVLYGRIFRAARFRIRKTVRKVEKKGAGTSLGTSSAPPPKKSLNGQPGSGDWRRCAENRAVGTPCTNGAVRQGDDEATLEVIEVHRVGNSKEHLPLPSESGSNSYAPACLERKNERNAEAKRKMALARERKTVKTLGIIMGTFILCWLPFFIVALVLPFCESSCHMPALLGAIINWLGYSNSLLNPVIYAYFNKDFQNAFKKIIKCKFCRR
In short: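 Pooled rat hippocampal membranes were preincubated at 37 °C. Buffer was 50 mM Tris HCl pH 7.4 with 0.5 mM Na2EDTA, 10 mM MgCl2, 0.1% Na ascorbate and pargyline. 200–400 μg protein was incubated with [3H]-8-OH-DPAT for 15 min at 37 °C, then GF/C filtered and scintillation counted. Nonspecific binding was defined with 10 μM 5-HT. Triplicate tubes.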

Rattus norvegicus [3] = assay: Percentage of animals failing to emit 50 lever presses within 15 min in […] trained rats at a compound dose of 16 mg/kg; type: functional
In short: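 Two-lever drug discrimination in male Sprague–Dawley rats (200–220 g at start), trained against saline on LSD tartrate (0.08 mg/kg), DOI HCl (0.4 mg/kg) or LY293284 (0.025 mg/kg). FR50 food-pellet reinforcement, levers counterbalanced, 15-min sessions at 22–24 °C. %D is the share of tested rats not completing 50 lever presses within 15 min.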

[4] = biological target: 5-hydroxytryptamine receptor 2B (Homo sapiens, UniProt P41595); assay: Compound was tested for the displacement of [3H]5-HT from clone human 5-hydroxytryptamine 2B receptor
Chain of 5-hydroxytryptamine receptor 2B (P41595 whole entry): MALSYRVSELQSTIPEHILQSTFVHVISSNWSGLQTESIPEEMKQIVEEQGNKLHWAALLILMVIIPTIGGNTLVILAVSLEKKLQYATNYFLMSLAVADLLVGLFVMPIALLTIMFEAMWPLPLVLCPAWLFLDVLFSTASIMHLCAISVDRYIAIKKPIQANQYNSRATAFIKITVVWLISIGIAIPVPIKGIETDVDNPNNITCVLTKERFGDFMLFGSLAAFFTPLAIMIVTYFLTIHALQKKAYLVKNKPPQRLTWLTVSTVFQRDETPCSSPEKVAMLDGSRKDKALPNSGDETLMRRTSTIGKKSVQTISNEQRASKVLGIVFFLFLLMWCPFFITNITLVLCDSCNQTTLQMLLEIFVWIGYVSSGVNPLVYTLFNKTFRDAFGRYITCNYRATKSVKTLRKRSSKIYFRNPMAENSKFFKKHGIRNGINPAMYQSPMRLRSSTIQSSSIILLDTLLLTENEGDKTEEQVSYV
In short: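 Membranes from AV12 cells stably expressing human 5-HT2B, 100–150 μg protein. [3H]-5-HT was about 2 nM (1.7–2.5 nM) final. Buffer was 50 mM Tris pH 7.4 with 3 mM CaCl2, 10 μM pargyline and 0.1% ascorbic acid. Drug dilutions spanned 6 log units. Incubation was 15 min at 37 °C. Nonspecific binding used 10 μM 5-HT or 1-NP. PEI-soaked GF/B filtration, scintillation counting, triplicate, sigmoid nonlinear regression.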

CN(C)CCc1c[nH]c2sccc12
SDL (Rattus norvegicus [1]): 0% | pKi [2]: 6.74 | D (Rattus norvegicus [3]): 0% | pKi [4]: 6.32
